Results from different studies.
Lines come from different studies, so protocols differ.
Target: G protein-coupled receptor kinase 3 (GRK3, Homo sapiens, UniProt P35626)
Sequence (P35626 1-688, as in one of the studies): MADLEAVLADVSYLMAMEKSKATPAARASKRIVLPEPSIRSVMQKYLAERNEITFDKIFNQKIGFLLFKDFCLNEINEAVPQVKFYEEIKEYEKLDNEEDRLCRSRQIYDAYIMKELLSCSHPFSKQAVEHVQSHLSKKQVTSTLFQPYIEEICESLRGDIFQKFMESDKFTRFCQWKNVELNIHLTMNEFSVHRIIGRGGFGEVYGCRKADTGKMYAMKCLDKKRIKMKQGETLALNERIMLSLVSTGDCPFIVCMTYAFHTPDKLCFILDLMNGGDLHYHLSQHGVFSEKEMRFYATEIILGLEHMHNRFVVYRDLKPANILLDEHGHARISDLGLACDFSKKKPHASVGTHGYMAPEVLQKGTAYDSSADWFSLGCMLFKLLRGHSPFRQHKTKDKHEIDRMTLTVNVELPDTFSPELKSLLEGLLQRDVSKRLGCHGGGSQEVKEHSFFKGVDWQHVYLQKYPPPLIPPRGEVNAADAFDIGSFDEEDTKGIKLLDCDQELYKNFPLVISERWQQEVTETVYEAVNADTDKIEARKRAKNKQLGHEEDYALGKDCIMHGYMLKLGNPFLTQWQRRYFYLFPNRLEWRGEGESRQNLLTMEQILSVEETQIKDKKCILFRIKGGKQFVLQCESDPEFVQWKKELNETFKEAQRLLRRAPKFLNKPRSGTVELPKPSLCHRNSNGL

Cn1c2c(c3ccc(Cl)c(Cl)c31)C(C#N)C1(CCCC1)NC2=O (stereo not drawn)
ΔTm (thermal stability, DSF; 10 µM): -0.1 °C

Nc1ncnc2occ(-c3ccc(NC(=O)Nc4cc(C(F)(F)F)ccc4F)cc3)c12
remaining signal (cell-free assay, inhibitor; 20 µM): 69%

Cc1sc(C(=O)NC2COC2)cc1-n1cc(NC(=O)Nc2c(F)cccc2Cl)cn1
remaining activity (enzyme activity, inhibitor; 10 µM): 107%

NS(=O)(=O)c1cc(NC(=O)Cc2ccccc2)ccc1Oc1cccc(Cl)c1
remaining binding (cell-free assay, competition with immobilised ligand; 1 µM): 100%

O=C1Nc2ccc(Cl)cc2C1=Cc1cc(Cl)c(O)c(Cl)c1
remaining signal (cell-free assay; 0.5 µM): 102%

CN(c1ccnc(CNc2nc(Nc3ccc4c(c3)CC(=O)N4)ncc2C(F)(F)F)n1)S(C)(=O)=O
remaining binding (cell-free assay, competition with immobilised ligand; 1 µM): 91%

N#CC1c2c([nH]c3c(Cl)c(Cl)ccc23)C(=O)NC12CCCCC2 (racemic)
ΔTm (thermal stability, DSF; 10 µM): 0.7 °C

CC(C)(C)c1nc(-c2cccc(NS(=O)(=O)c3c(F)cccc3F)c2F)c(-c2ccnc(N)n2)s1
remaining activity (enzyme activity, inhibitor, radiometric; 1 µM): 86%

CCCOc1ccc([C@@H]2[C@@H](C(=O)O)[C@H](c3ccc4c(c3)OCO4)CN2CC(=O)Nc2c(CC)cccc2CC)cc1
remaining binding (cell-free assay, competition with immobilised ligand; 1 µM): 100%

CCN1CCC2(CC1)NC(=O)c1c(c3ccc(Cl)c(Cl)c3n1C)C2C#N (racemic)
ΔTm (thermal stability, DSF; 10 µM): 0.8 °C

Cc1ccc(C(=O)Nc2ccc(CN3CCN(C)CC3)c(C(F)(F)F)c2)cc1C#Cc1cnc2cccnn12
remaining activity (enzyme activity, inhibitor; 23.5 nM): 76%

CS(=O)(=O)N1CCCC(NC(=O)[C@H](CCC2CCCCC2)NC(=O)c2ccc(CNC(=O)c3cnc4ccccn34)cc2)C1 (stereo partly drawn)
remaining binding (cell-free assay, competition with immobilised ligand; 0.1 µM): 100%

Cn1c2c(c3ccc(Cl)c(Cl)c31)C(C#N)C1(CCCCC1)NC2=O (racemic)
ΔTm (thermal stability, DSF; 10 µM): 0.4 °C

COc1cc2ncnc(Nc3ccc(Oc4ccccc4)c(C)c3C)c2cc1OC
inhibition (enzyme activity, inhibitor; 1 µM): -2%

CS(=O)(=O)c1cc(C2(NC(=O)c3cncc4c3cnn4-c3ccc(F)cc3)CC2)ccn1
remaining binding (cell-free assay, competition with immobilised ligand; 1 µM): 100%

N#CCCc1ccc2c(c1)-c1[nH]c3ccc([N+](=O)[O-])cc3c1CC(=O)N2
remaining signal (cell-free assay; 0.5 µM): 97.1%

COc1cc(Cl)c(C(=O)N[C@@H](CN[C@H]2CC[C@@H](N)CC2)Cc2ccc(C#N)cc2)cc1-c1ccc(CN[C@H](C)c2ccc(C)cc2)o1
remaining activity (enzyme activity, inhibitor; 1 µM): 99%

Cn1c2c(c3ccc(Cl)c(Cl)c31)C(C#N)C(C)(C)NC2=O (stereo not drawn)
ΔTm (thermal stability, DSF; 10 µM): 0.6 °C

CC(C)(O)[C@H]1CC[C@H](Nc2ccc3ncc(-c4cccc(C(F)(F)F)c4)n3n2)CC1
remaining activity (enzyme activity, inhibitor; 1 µM): 107%

Cn1c2c(c3ccccc31)C(C#N)C(C)(C)NC2=O (stereo not drawn)
ΔTm (thermal stability, DSF; 10 µM): 0.2 °C

COc1ccc2cc(OCC3(C(=O)O)CN(C(=O)c4ccc(F)cc4)C3)ccc2c1
remaining binding (cell-free assay, competition with immobilised ligand; 1 µM): 67%
